Measurements as given in paper PMC3902942 (Nucleic Acids Research, 2013).

Key:
[1] = molecular target: λB site DNA hairpin duplex; experiment: Biosensor-SPR direct binding of compounds to immobilized λB site DNA hairpin; settings: read-out: KD for the λB site
[2] = system: PU.1-λB complex (PU.1 ETS domain on immobilized λB site hairpin); experiment: Biosensor-SPR PU.1-DNA complex inhibition; type: binding, murine
Summary of the method: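 Murine PU.1 ETS domain (residues 167–272), expressed in E. coli, on a Biacore T200 biosensor. 5′-Biotinylated λB-site hairpin DNA immobilised on CM4 chips. Protein injected at constant 100 nM to saturate DNA sites, with graded compound concentrations added to the protein solution. Loss of protein signal plotted against compound concentration. Transition midpoint taken as IC50.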

Row | Kd [1] [nM] | Inhibition of PU.1 binding (in words) [2] | SMILES | IC50 ([2]; read-out: IC50 of PU.1 binding inhibition) [nM]
1 | 530 | does not inhibit PU.1 binding | N=C(N)c1ccc(-c2ccc(-c3ccc(C(=N)N)cc3)o2)cc1 [DB75, furamidine] | 
2 |  |  | N=C(N)c1ccc(-c2ccc(-c3ccc(C(=N)N)cc3)[se]2)cc1 [DB1213] | ~1500
